Assay results taken from ChEMBL document CHEMBL1821664, “Sulfonamides as a new scaffold for hypoxia inducible factor pathway inhibitors” (Bioorg Med Chem Lett, 2011).
Calls of active or inactive are those of the source. No cut-off for these calls is given here.

Experiments:
[1] = molecular target: T1, Hypoxia inducible factors; HIF-1-alpha, HIF-2-alpha (Homo sapiens, UniProt Q16665+Q99814); test: Inhibition of hypoxia-induced HIF1 activation in human LN229 cells expressing HRE-AP reporter gene assessed as HRE remaining activity at 10 uM preincubated for 1 hr under normoxia condition followed by 24 hrs incubation under hypoxia condition by alkaline phosphatase reporter assay relative to control; type: cell-based
Procedure, shortened: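 LN229-HRE-AP cells pre-treated 1 h with compound or vehicle (1% DMSO), then 24 h in 1% O2 hypoxia incubator; cells lysed and alkaline phosphatase activity measured. Hits were compounds reducing hypoxic AP induction >50%; single assay.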

[2] = molecular target: T1, Hypoxia inducible factors; HIF-1-alpha, HIF-2-alpha; test: Inhibition of hypoxia-induced HIF1 activation in human LN229 cells expressing HRE-AP reporter gene at 5 uM preincubated for 1 hr under normoxia condition followed by 24 hrs incubation under hypoxia condition by HRE-luciferase reporter assay relative to control; values are per cent of control
[3] = molecular target: T1, Hypoxia inducible factors; HIF-1-alpha, HIF-2-alpha; test: Inhibition of hypoxia-induced HIF1 activation in human LN229 cells expressing HRE-AP reporter gene at 10 uM preincubated for 1 hr under normoxia condition followed by 24 hrs incubation under hypoxia condition by HRE-luciferase reporter assay relative to control; values are per cent of control
[4] = molecular target: T1, Hypoxia inducible factors; HIF-1-alpha, HIF-2-alpha; test: Inhibition of hypoxia-induced HIF1 activation in human LN229 cells expressing HRE-AP reporter gene at 2.5 uM preincubated for 1 hr under normoxia condition followed by 24 hrs incubation under hypoxia condition by HRE-luciferase reporter assay relative to control; values are per cent of control
[5] = molecular target: T1, Hypoxia inducible factors; HIF-1-alpha, HIF-2-alpha; test: Inhibition of hypoxia-induced HIF1 activation in human LN229 cells expressing HRE-AP reporter gene preincubated for 1 hr under normoxia condition followed by 24 hrs incubation under hypoxia condition by HRE-luciferase reporter assay; type: cell-based
Procedure, shortened: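 HRE-luciferase dose-response: cells pre-treated 1 h, then 24 h hypoxia; luciferase measured in cell extracts; each compound run 5–21 times on separate days, in triplicate. IC50 obtained from a four-parameter logistic fit using a nonlinear mixed-effects model.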

[6] = molecular target: T1, Hypoxia inducible factors; HIF-1-alpha, HIF-2-alpha; test: Inhibition of hypoxia-induced HIF1 activation in human LN229 cells expressing VEGF reporter gene assessed as VEGF expression at 10 uM preincubated for 1 hr under normoxia condition followed by 24 hrs incubation under hypoxia condition by luciferase reporter assay; type: cell-based
Procedure, shortened: (§1)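 LN229 cells stably carrying a VEGF promoter-luciferase construct, pre-treated 1 h in normoxia with compound at 10 µM final, then 24 h in normoxia or hypoxia; luciferase measured in cell extracts; triplicate means ± SD.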

[7] = molecular target: T1, Hypoxia inducible factors; HIF-1-alpha, HIF-2-alpha; test: Inhibition of hypoxia-induced HIF1 activation in human LN229 cells expressing VEGF reporter gene assessed as VEGF expression at 10 uM after 24 hrs incubation under hypoxia condition by luciferase reporter assay; type: cell-based; procedure, shortened: as §1

| SMILES | Activity [1] | residual activity [2] | residual activity [3] | residual activity [4] | further results |
| --- | --- | --- | --- | --- | --- |
| CC(c1ccc2c(c1)C=CC(C)(C)O2)n1cnc2ncccc21 (configuration not stated) | 76.9% | – | – | – | – |
| CC(=O)N(Cc1ccc2c(c1)C=CC(C)(C)O2)C(C)C | 105% | – | – | – | – |
| COc1ccc(Cl)cc1S(=O)(=O)N(Cc1ccc2c(c1)C=CC(C)(C)O2)c1ccccc1 | – | 56% | 28% | 61% | – |
| CC(C)N(Cc1ccc2c(c1)C=CC(C)(C)O2)S(=O)(=O)c1ccc([N+](=O)[O-])cc1 | 43.2% | – | – | – | – |
| CC(C)CN(Cc1ccc2c(c1)C=CC(C)(C)O2)S(=O)(=O)c1ccc(Oc2c(Cl)cccc2[N+](=O)[O-])cc1 | – | 23% | 24% | 34% | – |
| COc1c(CN(Cc2ccccc2)C(=O)c2cccs2)ccc2c1OC(C)(C)C=C2 | 67.5% | – | – | – | – |
| CC(c1ccc2c(c1)C=CC(C)(C)O2)n1ccnc1 (configuration not stated) | 86.6% | – | – | – | – |
| COc1c(CN(C(=O)c2ccc(Br)cc2)c2ccccc2)ccc2c1OC(C)(C)C=C2 | 63.2% | – | – | – | – |
| COc1c(C(C)n2cnc3cc(Cl)ccc32)ccc2c1C=CC(C)(C)O2 (configuration not stated) | 55.7% | – | – | – | – |
| CC1(C)C=Cc2cc(CN(c3ccccc3)S(=O)(=O)c3cccc4ccccc34)ccc2O1 | – | 75% | 29% | 55% | – |
| COc1c(CN(c2ccccc2)S(=O)(=O)c2cc(Cl)ccc2Cl)ccc2c1OC(C)(C)C=C2 | 51.5% | – | – | – | – |
| COc1ccc(S(=O)(=O)N(Cc2ccc3c(c2OC)OC(C)(C)C=C3)c2ccccc2)cc1OC | 48.6% | – | – | – | – |
| COc1c(CN(c2ccccc2)S(=O)(=O)c2ccc(C)cc2)ccc2c1OC(C)(C)C=C2 | 58.4% | – | – | – | – |
| COc1c(C(C(C)C)n2cnc3ncccc32)ccc2c1C=CC(C)(C)O2 (configuration not stated) | 88.8% | – | – | – | – |
| COc1ccc(S(=O)(=O)N(Cc2ccc3c(c2)C=CC(C)(C)O3)C(C)C)cc1OC | 64.7% | – | – | – | – |
| CC1(C)C=Cc2cc(C(c3ccccc3)n3cnc4cc(Cl)ccc43)ccc2O1 (configuration not stated) | 87.9% | – | – | – | – |
| CC1(C)C=Cc2cc(CN(C3CCCCC3)S(=O)(=O)c3ccc([N+](=O)[O-])cc3)ccc2O1 | – | 53% | 33% | 68% | – |
| CC1(C)C=Cc2cc(CN(c3ccccc3)S(=O)(=O)c3ccc(Oc4c(Cl)cccc4[N+](=O)[O-])cc3)ccc2O1 | – | 21% | 27% | 40% | – |
| COc1c(C(C)n2ccnc2)ccc2c1C=CC(C)(C)O2 (configuration not stated) | 104% | – | – | – | – |
| COc1c(CN(C(C)=O)c2ccccc2)ccc2c1OC(C)(C)C=C2 | 108% | – | – | – | – |
| COc1cc(OC)cc(S(=O)(=O)N(Cc2ccc3c(c2)C=CC(C)(C)O3)CC(C)C)c1 | – | – | – | – | IC50 [5]: 1.011 µM; inhibition [6]: Active; inhibition [7]: inactive |
| CC1(C)C=Cc2cc(CN(c3ccccc3)S(=O)(=O)c3cc(Cl)ccc3Cl)ccc2O1 | 54.2% | 51% | 35% | 62% | – |
| COc1c(CN(C(=O)c2cccs2)c2ccccc2)ccc2c1OC(C)(C)C=C2 | 61.8% | – | – | – | – |

| SMILES | Activity [1] | residual activity [2] | residual activity [3] | residual activity [4] | further results |
| --- | --- | --- | --- | --- | --- |
| CC1(C)C=Cc2cc(CN(c3ccccc3)S(=O)(=O)c3ccc([N+](=O)[O-])cc3)ccc2O1 | – | 66% | 50% | 78% | – |
| CC1(C)C=Cc2cc(CN(c3ccccc3)S(=O)(=O)c3ccc(Br)cc3OC(F)(F)F)ccc2O1 | – | 56% | 35% | 53% | – |
| CC(O)c1ccc2c(c1)C=CC(C)(C)O2 (configuration not stated) | 94.9% | – | – | – | – |
| COc1ccc(Cl)cc1S(=O)(=O)N(Cc1ccc2c(c1)C=CC(C)(C)O2)CC(C)C | – | 90% | 73% | 81% | – |
| CC1(C)C=Cc2cc(/C=N/O)ccc2O1 | 91.4% | – | – | – | – |
| COc1ccc(S(=O)(=O)N(Cc2ccccc2)Cc2ccc3c(c2OC)OC(C)(C)C=C3)cc1OC | 68.5% | – | – | – | – |
| CC1(C)C=Cc2cc(CN(C3CCCCC3)S(=O)(=O)c3cccc4ccccc34)ccc2O1 | – | 37% | 37% | 68% | – |
| COc1c(CN(Cc2ccccc2)C(C)=O)ccc2c1OC(C)(C)C=C2 | 93.1% | – | – | – | – |
| CC(C)N(Cc1ccc2c(c1)C=CC(C)(C)O2)C(=O)c1ccc(Br)cc1 | 63.9% | – | – | – | – |
| CCN(CC)C(=O)OCn1cc(C(O)c2ccc3c(c2)C=CC(C)(C)O3)nn1 (configuration not stated) | 97.7% | – | – | – | – |
| CC(=O)N(Cc1ccc2c(c1)C=CC(C)(C)O2)c1ccccc1 | 91.5% | – | – | – | – |
| CC1(C)C=Cc2cc(CN(C(=O)c3ccc(Br)cc3)c3ccccc3)ccc2O1 | 57.6% | – | – | – | – |
| CC1(C)C=Cc2cc(C(O)c3cn(C(C)(C)C)nn3)ccc2O1 (configuration not stated) | 90.7% | – | – | – | – |
| COc1c(C(C(C)C)n2ccnc2)ccc2c1C=CC(C)(C)O2 (configuration not stated) | 135% | – | – | – | – |
| COc1ccc(Cl)cc1S(=O)(=O)N(Cc1ccccc1)Cc1ccc2c(c1)C=CC(C)(C)O2 | – | 78% | 50% | 66% | – |
| CC1(C)C=Cc2cc(C(c3ccccc3)n3cnc4ncccc43)ccc2O1 (configuration not stated) | 83.5% | – | – | – | – |
| CC(C)CN(Cc1ccc2c(c1)C=CC(C)(C)O2)S(=O)(=O)c1ccc(Br)cc1OC(F)(F)F | – | 57% | 24% | 49% | – |
| COc1ccc(S(=O)(=O)N(Cc2ccccc2)Cc2ccc3c(c2)C=CC(C)(C)O3)cc1OC | – | 26% | 15% | 54% | – |
| COc1ccc(S(=O)(=O)N(Cc2ccc3c(c2)C=CC(C)(C)O3)C2CCCCC2)cc1OC | – | 17% | 4% | 44% | – |
| CC1(C)C=Cc2cc(CN(Cc3ccccc3)S(=O)(=O)c3ccc(Oc4c(Cl)cccc4[N+](=O)[O-])cc3)ccc2O1 | – | 51% | 27% | 54% | – |
| CC1(C)C=Cc2cc(CN(C3CCCCC3)S(=O)(=O)c3ccc(Oc4c(Cl)cccc4[N+](=O)[O-])cc3)ccc2O1 | – | 49% | 49% | 73% | – |
| COc1c(CN(c2ccccc2)S(=O)(=O)c2ccc([N+](=O)[O-])cc2)ccc2c1OC(C)(C)C=C2 | 72.4% | – | – | – | – |
| CC1(C)C=Cc2cc(CN(C3CCCCC3)S(=O)(=O)c3ccc(Br)cc3OC(F)(F)F)ccc2O1 | – | 75% | 61% | 79% | – |

| SMILES | Activity [1] | residual activity [2] | residual activity [3] | residual activity [4] | further results |
| --- | --- | --- | --- | --- | --- |
| CC1(C)C=Cc2cc(C(O)c3cn(CCNc4ccc([N+](=O)[O-])c5nonc45)nn3)ccc2O1 (configuration not stated) | 116% | – | – | – | – |
| CCOC(OCC)c1ccc2c(c1OC)OC(C)(C)C=C2 | 105% | – | – | – | – |
| CC1(C)C=Cc2cc(C(O)c3cn(CCOc4ccc5ccc(=O)oc5c4)nn3)ccc2O1 (configuration not stated) | 117% | – | – | – | – |
| CC1(C)C=Cc2cc(CN(C3CCCCC3)S(=O)(=O)c3cc(Cl)ccc3Cl)ccc2O1 | – | 60% | 24% | 54% | – |
| Cc1ccc(S(=O)(=O)N(Cc2ccc3c(c2)C=CC(C)(C)O3)C(C)C)cc1 | 55% | – | – | – | – |
| CC1(C)C=Cc2cc(C(O)c3cn(Cc4ccccc4)nn3)ccc2O1 (configuration not stated) | 88.8% | – | – | – | – |
| CC1(C)C=Cc2cc(C(O)c3cn(C45CC6CC(CC(C6)C4)C5)nn3)ccc2O1 (configuration not stated) | 101% | – | – | – | – |
| CC1(C)C=Cc2cc(CN(Cc3ccccc3)S(=O)(=O)c3ccc([N+](=O)[O-])cc3)ccc2O1 | – | 35% | 27% | 47% | – |
| COc1ccc(S(=O)(=O)N(Cc2ccccc2)Cc2ccc3c(c2)C=CC(C)(C)O3)c(OC)c1 | – | 54% | 20% | 60% | – |
| COc1c(CN(Cc2ccccc2)S(=O)(=O)c2ccc([N+](=O)[O-])cc2)ccc2c1OC(C)(C)C=C2 | 62.2% | – | – | – | – |
| COc1c(CN(Cc2ccccc2)S(=O)(=O)c2cc(Cl)ccc2Cl)ccc2c1OC(C)(C)C=C2 | 35% | – | – | – | – |
| CC1(C)C=Cc2cc(C(c3ccccc3)n3ccnc3)ccc2O1 (configuration not stated) | 88.9% | – | – | – | – |
| CC(C)N(Cc1ccc2c(c1)C=CC(C)(C)O2)C(=O)c1cccs1 | 46.2% | – | – | – | – |
| COc1ccc(S(=O)(=O)N(Cc2ccc3c(c2)C=CC(C)(C)O3)c2ccccc2)c(OC)c1 | – | 61% | 31% | 76% | – |
| CC(C)N(Cc1ccc2c(c1)C=CC(C)(C)O2)S(=O)(=O)c1cc(Cl)ccc1Cl | 41.9% | – | – | – | – |
| C=Cc1ccc2c(c1)C=CC(C)(C)O2 | 98.2% | – | – | – | – |
| CC1(C)C=Cc2cc(C(O)n3cc(-c4ccccc4)nn3)ccc2O1 (configuration not stated) | 106% | – | – | – | – |
| COc1c(CN(Cc2ccccc2)S(=O)(=O)c2ccc(C)cc2)ccc2c1OC(C)(C)C=C2 | 40.4% | – | – | – | – |
| COc1c(/C=N/O)ccc2c1OC(C)(C)C=C2 | 89.4% | – | – | – | – |
| COc1c(C(C)n2cnc3ncccc32)ccc2c1C=CC(C)(C)O2 (configuration not stated) | 95.7% | – | – | – | – |
| CC1(C)C=Cc2cc(CN(C(=O)c3cccs3)c3ccccc3)ccc2O1 | 79.1% | – | – | – | – |
